Blank lines part the entries; values can stand above or below the compound they belong to. Active and inactive are the calls of the source. No cut-off for these calls is given here.
How the values were obtained:
A549 [1] = assay: Antiproliferative activity in human A549 cells at 25 ug/ml after 60 hrs by […] based cellular impedance analysis; assay type: functional, cell-based
A549 [2] = assay: Antiproliferative activity in human A549 cells at 25 ug/ml up to 20 hrs by xCELLigence RTCA SP based cellular impedance analysis; assay type: functional, cell-based
In short: (§1)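 After compound treatment, A549 cells plated at 2000 cells/well on E-plates. Proliferation tracked over time as real-time cellular impedance on an xCELLigence RTCA DP instrument. Hydroxychloroquine was the positive control. Representative of three independent experiments.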

A549 [3] = assay: Induction of apoptosis in human A549 cells assessed as late apoptotic cells at 50 ug/ml after 8 hrs by Annexin V-FITC/propidium iodide staining based flow cytometry (reference value: 0.02%); assay type: functional
In short: (§2)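 A549 seeded at 5 × 10^5 per well and exposed to varying concentrations for 8 h. Harvested, washed twice in ice-cold PBS (0.01 M, pH 7.2), spun 5 min at 200 g, then stained with Annexin V-FITC/PI. Analysed by flow cytometry: Annexin V+/PI− scored apoptotic, double-positive necrotic or late apoptotic. Mean ± SD of three independent experiments.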

A549 [4] = assay: Induction of apoptosis in human A549 cells assessed as necrotic cells at 50 ug/ml after 8 hrs by Annexin V-FITC/propidium iodide staining based flow cytometry (reference value: 0.06%); assay type: functional; in short: as §2
A549 [5] = assay: Induction of apoptosis in human A549 cells assessed as early apoptotic cells at 50 ug/ml after 8 hrs by Annexin V-FITC/propidium iodide staining based flow cytometry (reference value: 0.03%); assay type: functional; in short: as §2
MCF7 [6] = assay: Antiproliferative activity in human MCF7 cells after 48 hrs by MTT assay; assay type: functional, cell-based; settings: MCF7, 48 h
In short: (§3)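 Cells exposed to compound for 48 h. Viability read by MTT, with absorbance of the solubilised MTT product at 570 nm. IC50 derived from at least three independent experiments.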

A549 [7] = assay: Induction of lysosomal rupture in human A549 cells 2 to 4 uM after 6 hrs by LysoTracker/AO dye based confocal microscopic analysis; assay type: functional, cell-based
In short: (§4)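 A549 treated 6 h, then loaded with LysoTracker Red (50 nm) or acridine orange (5 mg/mL). Lysosomal integrity imaged by confocal microscopy, with rupture scored as "pale cells" showing fewer dye-accumulating lysosomes.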

A549 [8] = assay: Antiproliferative activity in human A549 cells at 1.5 to 3 uM after 60 hrs by xCELLigence RTCA SP based cellular impedance analysis; assay type: functional, cell-based; in short: as §1
A549 [9] = assay: Antiproliferative activity in human A549 cells at 1.5 to 3 uM up to 20 hrs by xCELLigence RTCA SP based cellular impedance analysis; assay type: functional, cell-based; in short: as §1
K562 [10] = assay: Antiproliferative activity in human K562 cells after 48 hrs by MTT assay; assay type: functional, cell-based; settings: K562, 48 h; in short: as §3
A549 [11] = assay: Antiproliferative activity in human A549 cells after 48 hrs by MTT assay; assay type: functional, cell-based; settings: A549, 48 h; in short: as §3
A549 [12] = assay: Induction of lysosomal rupture in human A549 cells 2 to 4 uM after 6 hrs by LysoTracker/AO dye based flow cytometric analysis; assay type: functional, cell-based
In short: (§5)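 A549 treated 6 h, then exposed to LysoTracker Red (50 nm) or acridine orange (5 mg/mL). Loss of lysosomal dye retention measured by flow cytometry on a FACSCalibur.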

A549 [13] = assay: Antiproliferative activity in human A549 cells at 1.5 to 3 uM up to 5 hrs by xCELLigence RTCA SP based cellular impedance analysis; assay type: functional, cell-based; in short: as §1
A549 [14] = assay: Induction of apoptosis in human A549 cells assessed as cell shrinkage at 2 to 4 uM after 8 hrs by DAPI staining based fluorescence microscopic analysis; assay type: functional
In short: (§6)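 A549 seeded on glass coverslips at 5 × 10^4/mL and grown 24 h, then treated 8 h. Washed in cold PBS and fixed in cold methanol/acetone (1:1). Stained with DAPI ([…]) for 10 min at room temperature, washed with PBS/Triton X-100, mounted in PBS:glycerol 1:1. Nuclear morphology examined by fluorescence microscopy.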

A549 [15] = assay: Induction of apoptosis in human A549 cells assessed as late apoptotic cells at 1 uM after 8 hrs by Annexin V-FITC/propidium iodide staining based flow cytometry (reference value: 0.02%); assay type: functional; in short: as §2
A549 [16] = assay: Induction of lysosomal rupture in human A549 cells 1 to 2 uM after 6 hrs by LysoTracker/AO dye based flow cytometric analysis; assay type: functional, cell-based; in short: as §5
A549 [17] = assay: Induction of apoptosis in human A549 cells assessed as formation of granular apoptotic body at 0.5 to 1 uM after 8 hrs by DAPI staining based fluorescence microscopic analysis; assay type: functional, cell-based; in short: as §6
K562 [18] = assay: Potency index, ratio of ADR IC50 to compound IC50 for antiproliferative activity in human K562 cells; assay type: functional
A549 [19] = assay: Potency index, ratio of ADR IC50 to compound IC50 for antiproliferative activity in human A549 cells; assay type: functional
A549 [20] = assay: Induction of apoptosis in human A549 cells assessed as necrotic cells at 1 uM after 8 hrs by Annexin V-FITC/propidium iodide staining based flow cytometry (reference value: 0.06%); assay type: functional; in short: as §2
A549 [21] = assay: Induction of apoptosis in human A549 cells assessed as early apoptotic cells at 1 uM after 8 hrs by Annexin V-FITC/propidium iodide staining based flow cytometry (reference value: 0.03%); assay type: functional; in short: as §2
MCF7 [22] = assay: Potency index, ratio of ADR IC50 to compound IC50 for antiproliferative activity in human MCF7 cells; assay type: functional
A549 [23] = assay: Induction of apoptosis in human A549 cells assessed as cell shrinkage at 0.5 to 1 uM after 8 hrs by DAPI staining based fluorescence microscopic analysis; assay type: functional; in short: as §6
A549 [24] = assay: Induction of lysosomal rupture in human A549 cells 1 to 2 uM after 6 hrs by LysoTracker/AO dye based confocal microscopic analysis; assay type: functional, cell-based; in short: as §4

SMILES: CCN(CCO)CCCC(C)Nc1ccnc2cc(Cl)ccc12 (configuration not stated) [HYDROXYCHLOROQUINE]
- Activity (A549 [1]): Active
- Activity (A549 [2]): Active
- Activity (A549 [3]): 2.85%
- Activity (A549 [4]): 10.37%
- Activity (A549 [5]): 2.96%

- IC50 (MCF7 [6]): 430 nM
- IC50 (K562 [10]): 800 nM
- IC50 (A549 [11]): 990 nM
SMILES: Oc1cc2ccc1-c1c(ccc(CN3CCCC3)c1O)CCc1ccc(cc1)Oc1cc(cc(CN3CCCC3)c1O)CC2
- Activity (A549 [7]): Active
- Activity (A549 [8]): Active
- Activity (A549 [9]): Active
- Activity (A549 [12]): Active
- Activity (A549 [13]): Active
- Activity (A549 [14]): Active

- IC50 (MCF7 [6]): 230 nM
- IC50 (K562 [10]): 190 nM
- IC50 (A549 [11]): 510 nM
SMILES: CN(C)CCOc1ccc2cc1Oc1ccc(cc1)CCc1cccc(OCCN(C)C)c1-c1ccc(cc1OCCN(C)C)CC2
- Activity (A549 [15]): 26.69%
- Activity (A549 [16]): Active
- Activity (A549 [17]): Active
- Ratio IC50 (K562 [18]): 3 - 10
- Ratio IC50 (A549 [19]): 3 - 10
- Activity (A549 [20]): 52.68%
- Activity (A549 [21]): 0.55%
- Ratio IC50 (MCF7 [22]): 3 - 10
- Activity (A549 [23]): Active
- Activity (A549 [24]): Active
